Experimental findings from ChEMBL document CHEMBL3813596, “Conformational Constraint of the Glycerol Moiety of Lysophosphatidylserine Affords Compounds with Receptor Subtype Selectivity” (J Med Chem, 2016) are described below.

Calls of active or inactive are those of the source. No cut-off for these calls is given here. Some results are limits rather than exact numbers.

The target of assay [1] is Putative P2Y purinoceptor 10 (Mus musculus) (UniProt Q8BFU7). Description: Intrinsic activity at mouse P2Y10 receptor expressed in HEK293A cells after 1.5 hrs by alkaline phosphatase tagged-TGFalpha shedding assay relative to diF-C3-ph-o-O-C11. Format: cell-based. As to conditions: HEK293-A. In short, it runs like this: (§1)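 It is a dimensionless estimate of agonist activity. The GPR34 assay used HEK293A cells with chimeric Gαq/i1 and a 1.5 h incubation; the P2Y10 assay used HEK293A cells.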

The target of assay [2] is Probable G-protein coupled receptor 34 (Mus musculus, UniProt Q9R1K6). Briefly: (§2) Agonist activity at mouse GPR34 expressed in HEK293A cells cotransfected with chimeric Galphaq/il after 1.5 hrs by alkaline phosphatase tagged-TGFalpha shedding assay. In kind it is cell-based, HEK293-A.
The target in assay [3] is Putative P2Y purinoceptor 10 (Mus musculus) (UniProt Q8BFU7). Description: Agonist activity at mouse P2Y10 receptor expressed in rat McA-RH7777 cells assessed as induction of actin stress fiber formation at 100 nM after 30 mins by Alexa fluor 594-labelled phalloidin/DAPI staining based fluorescence microscopy. Format: cell-based. The method, boiled down: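 McA-RH7777 rat hepatoma cells stably expressing mouse P2Y10, or mock-infected, seeded on collagen I at 2.5 × 10^4 cells/well, grown 24 h in 10% FBS DMEM. Serum-starved 1 h in 0.01% BSA DMEM, stimulated 30 min. Fixed in 4% paraformaldehyde, Triton X-100 permeabilised, stained 1 h with Alexa 594-phalloidin (1.5 μg/mL) and DAPI (1 μg/mL). Scored by fluorescence imaging.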

Assay [4] deals with Putative P2Y purinoceptor 10 (Mus musculus, UniProt Q8BFU7). Description: (§3) Agonist activity at mouse P2Y10 receptor expressed in HEK293A cells after 1.5 hrs by alkaline phosphatase tagged-TGFalpha shedding assay. Format: cell-based, HEK293-A. In short, it runs like this:
(§4)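 Transient transfection of HEK293 cells with AP-TGFα plus the mouse receptor. For GPR34, HEK293A cells also got a chimeric Gαq/i1 subunit; P2Y10 was run in HEK293A and GPR174 in HEK293FT. Cells were seeded 24 h post-transfection in 5 mM HEPES (pH 7.4) HBSS onto serial 3.2-fold compound dilutions (top final 32 μM or lower, limited by mock-cell signal). Ki16425 was present, and incubation ran 1.5 h.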

Assay [5] has as its target Putative P2Y purinoceptor 10 (Mus musculus) (UniProt Q8BFU7). The description is as §3. Format: cell-based. The conditions noted are these: HEK293-A. In short, it runs like this: as §4
For assay [6], the target named is Probable G-protein coupled receptor 34 (Mus musculus) (UniProt Q9R1K6). Description: Intrinsic activity at mouse GPR34 expressed in HEK293A cells cotransfected with chimeric Galphaq/il after 1.5 hrs by alkaline phosphatase tagged-TGFalpha shedding assay relative to O-(Hydroxy(((2R,3R)-2-(((3-(2-((3-phenoxybenzyl)oxy)phenyl)-propanoyl)oxy)methyl)tetrahydro-2H-pyran-3-yl)oxy)phosphoryl)-L-serine. Format: cell-based. The conditions noted are these: HEK293-A. The method, boiled down:
as §1

Assay [7] addresses Probable G-protein coupled receptor 174 (Mus musculus) (UniProt Q3U507). Briefly: Agonist activity at mouse GPR174 expressed in HEK293FT cells after 1.5 hrs by alkaline phosphatase tagged-TGFalpha shedding assay. In kind it is cell-based. The method, boiled down: as §4
Assay [8] deals with Probable G-protein coupled receptor 34 (Mus musculus) (UniProt Q9R1K6). The assay is described as §2. Format: cell-based. As to conditions: HEK293-A.
A further assay deals with HEK293-A. Briefly: Selectivity ratio of EC50 for mouse P2Y10 receptor expressed in HEK293A cells to EC50 for mouse GPR34 expressed in HEK293A cells. In kind it is cell-based.
For assay [9], the target named is Probable G-protein coupled receptor 34 (Mus musculus) (UniProt Q9R1K6). Description: Agonist activity at mouse GPR34 expressed in HEK293A cells cotransfected with chimeric Galphaq/il assessed as increase in intracellular calcium levels at 1 uM measured after 35 secs by calcium 5 dye based fluorescence microplate reader method in presence of probenecid. Format: functional, cell-based. As to conditions: HEK293-A. In short, it runs like this:
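HEK293A cells were transfected with mouse GPR34 and Gαq/i1 plasmids, with empty vector plus Gαq/i1 as mock. After 24 h they were seeded in serum-free DMEM at 5 × 10^5 cells/mL for another 24 h. Cells were loaded with Calcium 5 dye for 1 h with 2.5 mM probenecid and given compound at 1 μM or 100 nM near 35 s. Fluorescence was recorded by plate reader, with SD of triplicates.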
(In general: A change in cytosolic calcium serves as a functional read-out for many receptors and channels.)

Sequence of Probable G-protein coupled receptor 34 (Q9R1K6 whole entry): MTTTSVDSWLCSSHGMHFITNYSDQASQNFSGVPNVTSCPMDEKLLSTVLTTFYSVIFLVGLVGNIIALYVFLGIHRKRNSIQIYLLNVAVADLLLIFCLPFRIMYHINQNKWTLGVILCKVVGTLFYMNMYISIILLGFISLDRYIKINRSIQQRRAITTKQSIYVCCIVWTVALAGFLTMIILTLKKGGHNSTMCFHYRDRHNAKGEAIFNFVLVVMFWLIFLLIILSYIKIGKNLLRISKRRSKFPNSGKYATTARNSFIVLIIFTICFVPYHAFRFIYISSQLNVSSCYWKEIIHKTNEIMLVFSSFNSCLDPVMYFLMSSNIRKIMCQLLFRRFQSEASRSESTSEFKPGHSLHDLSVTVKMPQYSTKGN
Sequence of Probable G-protein coupled receptor 34 (Mus musculus) (Q9R1K6 whole entry): as above
Sequence of Putative P2Y purinoceptor 10 (Mus musculus) (Q8BFU7 whole entry): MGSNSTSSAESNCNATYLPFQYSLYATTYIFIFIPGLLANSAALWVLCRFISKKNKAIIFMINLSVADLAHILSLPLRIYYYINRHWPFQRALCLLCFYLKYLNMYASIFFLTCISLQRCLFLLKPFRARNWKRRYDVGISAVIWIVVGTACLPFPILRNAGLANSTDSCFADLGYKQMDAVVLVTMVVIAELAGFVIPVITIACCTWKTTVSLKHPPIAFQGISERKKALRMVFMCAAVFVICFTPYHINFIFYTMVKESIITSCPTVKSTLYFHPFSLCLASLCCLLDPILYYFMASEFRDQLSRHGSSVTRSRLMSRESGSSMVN
Sequence of Putative P2Y purinoceptor 10 (Q8BFU7 whole entry): as above
Sequence of Probable G-protein coupled receptor 174 (Mus musculus) (Q3U507 whole entry): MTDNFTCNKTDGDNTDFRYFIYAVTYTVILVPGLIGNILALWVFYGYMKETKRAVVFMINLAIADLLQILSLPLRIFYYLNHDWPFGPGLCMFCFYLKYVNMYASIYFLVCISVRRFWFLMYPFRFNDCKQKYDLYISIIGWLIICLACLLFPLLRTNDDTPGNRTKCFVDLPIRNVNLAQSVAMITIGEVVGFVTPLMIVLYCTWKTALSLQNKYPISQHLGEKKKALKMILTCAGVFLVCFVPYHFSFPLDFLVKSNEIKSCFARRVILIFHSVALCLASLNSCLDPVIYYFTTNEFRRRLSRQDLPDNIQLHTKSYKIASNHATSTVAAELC

For orientation: EC50 means the concentration at which the effect is half-maximal. The Emax is the size of the effect at its maximum, as opposed to the concentration needed. In turn, `CCCCCCCCCCCOc1ccccc1CCC(=O)OC[C@H]1OCC=C[C@@H]1OP(=O)(O)OC[C@H](N)C(=O)O` came in with an Intrinsic activity in assay [1] of 0.071. Further, the concentration for a half-maximal effect (EC50) result is “Not Active” in assay [2] (hek293-a) and 17 nM in assay [4] (read-out: EC50). Also, in assay [3], the result was Active. Further, the Emax in assay [5] came out at 7.6%.

Regarding `N[C@@H](COP(=O)(O)OC[C@H]1OCCC[C@H]1OC(=O)CCc1ccccc1OCc1cccc(Oc2ccccc2)c1)C(=O)O`, the Intrinsic activity in assay [6] came to 0.85. Besides, the result in assay [7] and in assay [3] was inactive. Moreover, the Intrinsic activity entry in [1] is “inactive”. Besides, the EC50 in assay [2] (read-out: EC50) is 190 nM; in assay [4] (read-out: EC50), over 1000 nM. The Emax in assay [8] was 17.7%. Also, the Emax entry in [5] is “inactive”. Besides, in the assay on HEK293-A, the Ratio EC50 is 100. Also, the outcome in assay [9] was Active.

On to `CCCCCCCCCCCOc1ccccc1CCC(=O)OC[C@H]1OCC=C[C@H]1OP(=O)(O)OC[C@H](N)C(=O)O`, for which the Intrinsic activity in assay [1] is 0.05. Further, the EC50 worked out at 510 nM in assay [2] (read-out: EC50) and 42 nM in [4] (read-out: EC50). Also, the result in [3] was Active. The same molecule had an Emax in [5] of 12.4%.

Turning to `CCCCCCCCCCCOc1ccccc1CCC(=O)OCc1ccc(OP(=O)(O)OC[C@H](N)C(=O)O)cc1`, in assay [1], the Intrinsic activity entry is “inactive”. The EC50 result in assay [2] (hek293-a) is “Not Active”; in assay [4] (read-out: EC50) it was over 1000 nM. Moreover, in [3], the outcome was inactive. Besides, in assay [5], the Emax entry was “inactive”.

As to `Cc1ccc(Oc2cccc(COc3ccccc3CCC(=O)O[C@@H]3CCCO[C@@H]3COP(=O)(O)OC[C@H](N)C(=O)O)c2)cc1`, the Intrinsic activity in assay [6] came out at 1.9. Moreover, the EC50 in assay [2] (read-out: EC50) is 77 nM; in assay [4] (hek293-a), “Not Active”. The same molecule yielded an Emax in assay [8] of 16%. Besides, the result in [9] was Active.

The molecule `N[C@@H](COP(=O)(O)O[C@@H]1CCCO[C@@H]1COC(=O)CCc1ccccc1OCc1cccc(Oc2ccc(Cl)cc2)c1)C(=O)O` displayed an Intrinsic activity in assay [6] of 3.8. Also, in assay [1], the Intrinsic activity result was “inactive”. The EC50 in assay [2] (read-out: EC50) is 37 nM; in [4] (read-out: EC50), over 1000 nM. The molecule further registered an Emax in assay [8] of 16.6%. The Emax entry in [5] is “inactive”. Moreover, in [9], the outcome was Active.

For `CCCCCCCC/C=C\CCCCCCCC(=O)OC[C@@H](O)COP(=O)(O)OC[C@H](N)C(=O)O`, the values for the Intrinsic activity in assay [6] and in assay [1] were 0.33 and 0.073, respectively. In addition, the Emax in [8] came to 9.5%; in assay [5] it was 12.5%. In addition, the outcome in assay [3] was Active. The concentration giving a half-maximal response (EC50) in [4] (read-out: EC50) amounted to 25 nM.

On to `N[C@@H](COP(=O)(O)OC[C@H]1OCCC[C@@H]1OC(=O)CCc1ccccc1OCc1cccc(Oc2ccccc2)c1)C(=O)O`, for which the Intrinsic activity result in [6] and in assay [1] was “inactive” each time. Also, in assay [7], the outcome was inactive. Further, the EC50 in assay [2] (read-out: EC50) and in assay [4] (read-out: EC50) was over 1000 nM each time. Further, the Emax result in assay [8] and in assay [5] was “inactive” each time.

For `CCCCCCCCCCCOc1ccccc1CCC(=O)OC[C@H]1OCCC[C@H]1OP(=O)(O)OC[C@H](N)C(=O)O`, the Intrinsic activity in [6] is 0.41; in [1], 0.0038. Besides, in assay [7], the result was inactive. Further, the values for the EC50 in [2] (read-out: EC50) and in assay [4] (read-out: EC50) were 110 nM and 470 nM, respectively. Moreover, the Emax came out at 5.2% in assay [8] and 10.6% in assay [5].

In the case of `CCCCCCCCCCCOc1ccccc1CCC(=O)OC[C@H]1OCCC[C@@H]1OP(=O)(O)OC[C@H](N)C(=O)O`, the Intrinsic activity in assay [6] was 0.082; in assay [1], 0.002. Further, in assay [7], the result was inactive. The concentration giving a half-maximal response (EC50) worked out at 640 nM in assay [2] (read-out: EC50) and 610 nM in assay [4] (read-out: EC50). Further, the Emax in [8] worked out at 5.3%; in assay [5], 7.5%.

Molecule `Cc1ccc(Oc2cccc(COc3ccccc3CCC(=O)OC[C@H]3OCCC[C@H]3OP(=O)(O)OC[C@H](N)C(=O)O)c2)cc1` gave an Intrinsic activity in [6] of 3.6. Also, the Intrinsic activity result in assay [1] was “inactive”. The figures for the concentration giving a half-maximal response (EC50) in assay [2] (read-out: EC50) and in assay [4] (read-out: EC50) were 36 nM and over 1000 nM, respectively. This molecule also returned an Emax in assay [8] of 15.2%. Also, the Emax result in assay [5] is “inactive”. For the same molecule, the result in [9] was Active.

In assay [1], `CCCCCCCCCCCOc1ccccc1CCC(=O)OCc1cccc(OP(=O)(O)OC[C@H](N)C(=O)O)c1` registered an Intrinsic activity of 0.23. Further, the results for the EC50 entry in assay [2] (hek293-a) and in assay [4] (read-out: EC50) were “Not Active” and 6.7 nM, respectively. In assay [3], the result was Active. Further, the Emax in assay [5] turned out to be 10.8%.

In assay [6], `N[C@@H](COP(=O)(O)OC[C@H]1OCCC[C@H]1OC(=O)CCc1ccccc1OCc1cccc(Oc2ccc(Cl)cc2)c1)C(=O)O` registered an Intrinsic activity of 1.2. The Intrinsic activity entry in [1] was “inactive”. Also, the figures for the EC50 in [2] (read-out: EC50) and in assay [4] (read-out: EC50) were 120 nM and over 1000 nM, respectively. The molecule also had an Emax in assay [8] of 15.1%. Moreover, in [5], the Emax result was “inactive”. The result in assay [9] was Active.

For the molecule `N[C@@H](COP(=O)(O)O[C@@H]1CCCO[C@@H]1COC(=O)CCc1ccccc1OCc1cccc(Oc2ccccc2)c1)C(=O)O`, the outcome in assay [7] and in assay [3] was inactive. For the same molecule, the Intrinsic activity entry in [1] is “inactive”. Further, the EC50 in assay [2] (read-out: EC50) was 140 nM; in [4] (read-out: EC50) it was over 1000 nM. Further, the Emax in assay [8] was found to be 14.8%. In assay [5], the Emax result was “inactive”. Besides, the Ratio EC50 in the assay with HEK293-A is 100. For the same molecule, the result in [9] was Active.

Take `CCCCCCCCCCCOc1ccccc1CCC(=O)O[C@H]1CCCO[C@@H]1COP(=O)(O)OCC(N)C(=O)O` (single isomer, unassigned): in assay [6], the Intrinsic activity entry was “inactive”. In assay [7], the outcome was inactive. The Intrinsic activity in assay [1] was found to be 0.0098. For the same molecule, the EC50 entry in [2] (hek293-a) is “Not Active”; in assay [4] (read-out: EC50), 290 nM. Further, the Emax in [8] is under 3%; in [5], 7.2%. For the same molecule, in [8], the pEC50 result was “inactive”.

Regarding `CCCCCCCCCCCOc1ccccc1CCC(=O)OCc1ccccc1OP(=O)(O)OC[C@H](N)C(=O)O`, the results for the Intrinsic activity in assay [6] and in assay [1] were 0.2 and 0.02, respectively. For the same molecule, the values for the EC50 in assay [2] (read-out: EC50) and in [4] (read-out: EC50) were 700 nM and 45 nM, respectively. Also, the Emax is 5.9% in assay [8] and 5.8% in [5]. Also, the outcome in assay [3] was Active.
